Data as given in ChEMBL document CHEMBL4219232, “Discovery of novel serine palmitoyltransferase inhibitors as cancer therapeutic agents” (Bioorg Med Chem, 2018).
Values after ≈ are worked out from the molar mass of the structure shown. One block for each compound: values may come before it.

Assays:
HCC4006 = assay: Growth inhibition of human HCC4006 cells assessed as inflection point after 5 days by cell-titer-glo luminescent cell viability assay; assay type: functional
Outline: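 HCC4006 cells were grown in RPMI with 10% FBS and penicillin/streptomycin, seeded at 250 cells/well and cultured overnight. Cells were then exposed to compound for 5 days, and the medium was replaced with CellTiter-Glo reagent for a luminescence read. The IP is the concentration at the inflection point of the dose-response curve, n = 2.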

[1] = target: T1, Serine palmitoyltransferase 2 (Homo sapiens, UniProt O15270); assay: Inhibition of human SPT2 transfected in Freestyle293 cells using L-serine and palmitoyl-CoA as substrate preincubated for 60 mins followed by substrate addition measured after 15 mins by mass spectrometric analysis; assay type: cell-based
T1 sequence (O15270 whole entry): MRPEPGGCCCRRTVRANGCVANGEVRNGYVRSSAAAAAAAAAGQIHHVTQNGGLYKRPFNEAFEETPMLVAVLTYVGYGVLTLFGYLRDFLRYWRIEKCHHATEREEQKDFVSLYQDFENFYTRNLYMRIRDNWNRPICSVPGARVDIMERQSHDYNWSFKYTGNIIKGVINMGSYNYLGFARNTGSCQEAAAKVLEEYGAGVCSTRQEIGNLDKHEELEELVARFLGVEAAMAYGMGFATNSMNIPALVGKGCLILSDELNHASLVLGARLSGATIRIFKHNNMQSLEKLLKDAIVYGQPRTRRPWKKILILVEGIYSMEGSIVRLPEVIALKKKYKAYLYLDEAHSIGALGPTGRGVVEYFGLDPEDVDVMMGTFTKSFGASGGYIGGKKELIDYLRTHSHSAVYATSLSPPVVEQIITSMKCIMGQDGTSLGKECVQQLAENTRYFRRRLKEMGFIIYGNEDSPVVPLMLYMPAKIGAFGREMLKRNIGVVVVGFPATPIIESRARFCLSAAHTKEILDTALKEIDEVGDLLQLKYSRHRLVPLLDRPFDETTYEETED

[2] = Inhibition of SPT in human HCC4006 cells assessed as reduction in ceramide content after 24 hrs in presence of C16-ceramide-d31/C14-phosphatidylcholine-d72 by LC/MS analysis; conditions: HCC4006, 24 h
[3] = Growth inhibition of human PL21 cells after 5 days by cell-titer-glo luminescent cell viability assay; assay type: functional; conditions: for IC50: Homo sapiens, PL-21, 120 h
[4] = Clearance in human liver microsomes in presence of NADPH; assay type: ADME, microsome; conditions: read-out: CLH
Outline: (§1)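 Metabolic clearance was measured in human or mouse liver microsomes with NADPH, n = 2, in μL/min/mg.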

[5] = Oral bioavailability in non-fasted mouse at 1 mg/kg administered as cassette dosing by LC/MS/MS analysis; assay type: ADME, organism-based; conditions: in vivo
Outline: (§2)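 Non-fasted mice received compounds as cassettes, intravenously at 0.1 mg/kg (10 compounds per cassette) or orally at 1 mg/kg (5 compounds per cassette). Blood was collected and centrifuged to plasma. Plasma was deproteinized with acetonitrile and centrifuged before analysis. Parameters are means of n = 3.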

[6] = Clearance in mouse liver microsomes in presence of NADPH; assay type: ADME, microsome; conditions: read-out: CLH; outline: as §1
[7] = Thermodynamic solubility in Japanese pharmacopoeia disintegration test solution 2 at 6.8; assay type: physicochemical; conditions: Japanese pharmacopoeia disintegration test solution 2, pH 6.8; read-out: Therm_solubility
Outline: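 Thermodynamic solubility was measured in Japanese Pharmacopoeia disintegration test solution 2 at pH 6.8.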

[8] = Volume of distribution at steady state in non-fasted mouse at 0.1 mg/kg, iv administered as cassette dosing by LC/MS/MS analysis; assay type: ADME, organism-based; conditions: in vivo, read-out: Vdss; outline: as §2
[9] = Total clearance in non-fasted mouse at 0.1 mg/kg, iv administered as cassette dosing by LC/MS/MS analysis; assay type: ADME, organism-based; conditions: in vivo; outline: as §2
[10] = Cmax in non-fasted mouse at 1 mg/kg, po administered as cassette dosing by LC/MS/MS analysis; assay type: ADME, organism-based; set-up: dose 1 mg/kg, route oral; conditions: in vivo; outline: as §2
[11] = Tmax in non-fasted mouse at 1 mg/kg, po administered as cassette dosing by LC/MS/MS analysis; assay type: ADME, organism-based; conditions: in vivo; outline: as §2
[12] = AUC in non-fasted mouse at 1 mg/kg, po administered as cassette dosing by LC/MS/MS analysis; assay type: ADME, organism-based; conditions: in vivo; outline: as §2
[13] = MRT in non-fasted mouse at 1 mg/kg, po administered as cassette dosing by LC/MS/MS analysis; assay type: ADME, organism-based; conditions: in vivo; outline: as §2
Mus musculus [14] = assay: In vivo inhibition of SPT in tumors of human HCC1806 cells xenografted in mouse assessed as reduction in 3-KDS levels at 10 mg/kg, po measured after 8 hrs post dose by LC/MS analysis relative to control; assay type: functional
Outline: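 HCC1806 breast cancer xenograft mice were dosed orally at 10 mg/kg. Tumor 3-KDS was quantified by LC/MS 8 h after dosing and compared with vehicle. Data are mean ± SD, n = 5, analysed by Dunnett's test.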

[15] = Permeability of the compound from apical to basolateral side at pH 7.8 by PAMPA
[16] = Antitumor activity against human PL21 cells xenografted in mouse at 10 mg/kg, po administered every other day for 2 weeks relative to control; assay type: functional
Outline: (§3)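 PL-21 xenograft mice, n = 6 per group. Compound was suspended in 0.5% aqueous methylcellulose and given orally every other day for two weeks at 10 or 30 mg/kg. Tumor volume and body weight were followed. T/C is the median tumor weight of the treated group divided by that of the control group.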

[17] = Antitumor activity against human PL21 cells xenografted in mouse at 30 mg/kg, po administered every other day for 2 weeks relative to control; assay type: functional; outline: as §3
Mus musculus [18] = assay: Toxicity in mouse xenografted with human PL21 cells assessed as body weight loss at 10 to 30 mg/kg, po administered every other day for 2 weeks; assay type: organism-based; conditions: in vivo, 336 h; outline: as §3

SMILES: COc1ccc(C(=O)N2CCC(NC(=O)c3ccccc3Cl)C(c3ccccc3)C2)cc1OC (mixture of isomers)
IP (HCC4006): 41 nM

SMILES: CCCCCCC(=O)CCCCCC/C=C/C[C@@H](O)[C@H](O)[C@@](N)(CO)C(=O)O [MYRIOCIN]
IC50 [1]: 0.13 nM
IP (HCC4006): 2.1 nM
IC50 [2]: 1.5 nM
Imax [3]: >90%
IC50 [3]: 7.8 nM

microsomal CLint [4]: 15 µL/min/mg
bioavailability [5]: 25%
SMILES: COc1cc(C(=O)N2CCC(NC(=O)c3ccccc3OC(F)(F)F)c3c2cnn3C(C)C)cnc1OC (racemic)
IP (HCC4006): 23 nM

SMILES: COc1ccc(C(=O)N2CC[C@@H](NC(=O)c3ccccc3Cl)[C@H](c3ccccc3)C2)cc1OC
IP (HCC4006): 570 nM

microsomal CLint [4]: 6 µL/min/mg
microsomal CLint [6]: 6 µL/min/mg
bioavailability [5]: 28%
SMILES: COc1ccc(C(=O)N2CCC(NC(=O)c3ccccc3Cl)c3c2cnn3C)cc1OC (racemic)
IP (HCC4006): 250 nM

SMILES: COc1ccc(C(=O)N2CC[C@H](NC(=O)c3ccccc3Cl)[C@H](c3ccccc3)C2)cc1OC
IP (HCC4006): 3800 nM

SMILES: COc1ccc(C(=O)N2CCC(Nc3ccc(Cl)cc3)c3ccc(Cl)cc32)cc1OC (stereo not given)
IP (HCC4006): 12000 nM

microsomal CLint [4]: 21 µL/min/mg
microsomal CLint [6]: 245 µL/min/mg
bioavailability [5]: < 1%
SMILES: COc1ccc(C(=O)N2CC[C@@H](NC(=O)c3ccccc3Cl)[C@@H](c3ccccc3)C2)cc1OC
IP (HCC4006): 14 nM

SMILES: COc1cc(C(=O)N2CC[C@@H](NC(=O)c3ccccc3OC(F)(F)F)c3c2cnn3C(C)C)cnc1OC
IP (HCC4006): >30000 nM

microsomal CLint [4]: < 1 µL/min/mg
microsomal CLint [6]: 60 µL/min/mg
bioavailability [5]: 56%
IC50 [2]: 2.3 nM
solubility thermodynamic [7]: 8 µg/mL (≈ 14.7 µM)
Vd [8]: 0.75 L/kg
clearance [9]: 8.45 mL/min/kg
Cmax [10]: 282 ng/mL
Tmax [11]: 1.2 h
AUC [12]: 1110 ng·h/mL
MRT [13]: 2.7 h
Papp [15]: 20.3 ×10⁻⁶ cm/s
SMILES: Cn1nc(C(F)(F)F)cc1C(=O)N[C@@H]1CCN(C(=O)c2cc(Cl)c3nccnc3c2)C[C@@H]1c1ccccc1
IP (HCC4006): 11 nM
Imax [3]: >90%
IC50 [3]: 11 nM
inhibition in vivo at 10 mg/kg (Mus musculus [14]): 40%

microsomal CLint [4]: 6 µL/min/mg
microsomal CLint [6]: 5 µL/min/mg
bioavailability [5]: 53%
IC50 [2]: 2.4 nM
solubility thermodynamic [7]: 24 µg/mL (≈ 45 µM)
Vd [8]: 1.13 L/kg
clearance [9]: 15.9 mL/min/kg
Cmax [10]: 309 ng/mL
Tmax [11]: 0.5 h
AUC [12]: 572 ng·h/mL
MRT [13]: 1.4 h
Papp [15]: 16.7 ×10⁻⁶ cm/s
SMILES: COc1cc(C(=O)N2CC[C@H](NC(=O)c3ccccc3OC(F)(F)F)c3c2cnn3C(C)C)cnc1OC
IP (HCC4006): 3.9 nM
Imax [3]: >90%
IC50 [3]: 4.1 nM
inhibition in vivo at 10 mg/kg (Mus musculus [14]): 40%
T/C [16]: 52%
T/C [17]: 38%
Activity (Mus musculus [18]): Non-Toxic

microsomal CLint [4]: 132 µL/min/mg
microsomal CLint [6]: 216 µL/min/mg
SMILES: COc1ccc(C(=O)N2CCC(NC(=O)c3ccccc3Cl)c3ccc(Cl)cc32)cc1OC (stereo not given)
IP (HCC4006): 500 nM

SMILES: COc1ccc(C(=O)N2CC[C@H](NC(=O)c3ccccc3Cl)[C@@H](c3ccccc3)C2)cc1OC
IP (HCC4006): >30000 nM
